Screens (PubChem BioAssay)
IDE cell activ: IDE (human) activation, cell-based; P14735; HEK cells, FAbeta-B cleavage, fluorescence polarization; 0% vehicle, 100% cell-free pure enzyme wells; activation, % at 5.96 µM; 0.073% of 340,000 active; AID 493087;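 active = activation above the mean of all tested compounds plus 3 SD, set per screening campaign, cut at about 17% in these data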
Tb MetRS inh: blocks T. brucei methionyl-tRNA synthetase activity. purified T. brucei MetRS, ATP depletion, Kinase-Glo luminescence. inhibition, % at 11.9 µM. 0.4% of 360,000 active;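 active = inhibition above a per-plate cutoff of the control wells' mean inhibition plus 3 SD, cut at about 5.5% in these data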
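technique = Kinase-Glo luminescence, ATP depletion format | system = purified MetRS (methionyl-tRNA synthetase) enzyme from Trypanosoma brucei | timing = 15 min preincubation, 2 h reaction, all 25 °C | evaluation = percent inhibition versus plate control medians | dosing = single dose, 11.9 µM final nominal, 0.9% final DMSO | also added = substrates ATP, L-methionine and bulk Escherichia coli tRNA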
IDE inh: inhibits human insulin-degrading enzyme in HEK cells. inhibition, % at 5.59 µM. FAbetaB cleavage, fluorescence polarization. 0.41% of 320,000 active. AID 434962. P14735;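 active = percent inhibition above the average of all tested compounds plus 3 SD, set per screening campaign, cut at about 16% in these data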;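 also: IDE supplied by intact live HEK cells; FP after avidin binding of uncleaved biotin substrate so inhibition keeps polarization high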
HNF4A DNA FP: change in binding of human HNF4 alpha to DNA; HNF4a-FITC DNA binding, fluorescence polarization, 1 h; activity change, % at 10 µM; 0.3% of 360,000 active; AID 1224865; in the data active = activity change above about 30%, passing the limit was not always enough
TPT1 inh: blocks Candida albicans tRNA 2'-phosphotransferase; 0.81% of 300,000 active; recombinant caTPT1, FP RNA substrate dephosphorylation; inhibition, % at 5 µM;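 active = inhibition above the mean of all tested compounds plus 3 SD, set per screening campaign, cut at about 24% in these data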
CSN inh: inhibitors of human CSN-mediated cullin deneddylation. Q92905. inhibition, % at 12.5 µM. AID 651999. Purified CSN, SCF-Nedd8-OG deneddylation, fluorescence polarization. 0.38% of 360,000 active;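 active = pattern-corrected inhibition above about 35%, with an unprinted fluorescence ratio check between 0.5 and 1.5, limit read from the data, passing the limit was not always enough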
Target sequence (Q92905 whole entry, looked up, one chain of several): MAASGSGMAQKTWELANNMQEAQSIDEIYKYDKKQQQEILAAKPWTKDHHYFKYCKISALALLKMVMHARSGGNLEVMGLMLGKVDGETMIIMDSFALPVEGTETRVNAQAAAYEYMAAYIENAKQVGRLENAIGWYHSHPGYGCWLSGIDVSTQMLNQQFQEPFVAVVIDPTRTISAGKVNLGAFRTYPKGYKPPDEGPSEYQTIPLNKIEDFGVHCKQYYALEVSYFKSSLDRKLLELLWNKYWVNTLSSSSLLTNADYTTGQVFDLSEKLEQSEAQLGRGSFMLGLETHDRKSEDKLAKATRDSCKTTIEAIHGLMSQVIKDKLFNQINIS
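Assay system: HEK293T-derived human Csn5 enzyme; quantity: 0.24 nM enzyme; medium: Tris/NaCl/DTT buffer, pH 7.5; also added: substrate SCFSkp2-Nedd8OG, 10 nM; doses: 12.5 µM compound; schedule: 90 min reaction at room temperature; signal: FP; read-out: % inhibition of substrate cleavage by Csn5; benchmarks: substrate-only high control, full reaction low control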
TPT1 inh confirm: TPT1 (C. albicans) inhibition, confirmation | shares compounds with TPT1 inh | inhibition, % at 5 µM | recombinant caTPT1, fluorescence polarization, RNase T1 coupled | 74% of 2,400 active;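 active = inhibition above the primary screen limit, the mean inhibition of all tested compounds plus 3 SD, cut at about 25% in these data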
RNase T1 counter: blocks Aspergillus oryzae RNase T1, a TPT1 counter-screen | shares compounds with TPT1 inh | inhibition, % at 5 µM | RNase T1 cleavage, fluorescence polarization, 1536-well | 83% of 2,400 active;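 active = inhibition above the solvent-only control well mean plus 3 SD, limit set per screening run, cut at about 23% in these data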;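 also: inhibitors block cleavage so intact labeled substrate keeps polarization high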
Target sequence (P00651 whole entry, looked up): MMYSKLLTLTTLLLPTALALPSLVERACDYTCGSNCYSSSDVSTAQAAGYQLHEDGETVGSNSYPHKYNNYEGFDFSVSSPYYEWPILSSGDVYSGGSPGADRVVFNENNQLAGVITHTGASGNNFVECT
IDE cell inh cf: cellular human IDE inhibition, confirmation. inhibition, % at 5.59 µM. HEK cells, FAbetaB cleavage, fluorescence polarization. shares compounds with IDE inh. 51% of 1,200 active. AID 435028;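 active = mean inhibition across triplicate wells above the cutoff set by the earlier primary insulin-degrading enzyme screen, cut at about 16% in these data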
HEK cytotox: HEK cell cytotoxicity, counter-screen for IDE inhibitors | shares compounds with IDE inh | HEK293 cytotoxicity, ATP luminescence | inhibition, % at 5.59 µM | 28% of 1,200 active; in the data active = inhibition above about 22%
Large screens that a line does not name were inactive (follow-up assays come after a bar, where shown). Only some compounds are listed: those with a hit (about 1.7% of all), similar ones and a draw of the others.

Cc1nc(C)c(NC(=O)N2CCc3ccccc32)cc1NC(=O)N1CCc2ccccc21	none
COc1ccc(S(=O)(=O)N2CCCOC2CNC(=O)C(=O)NCCc2ccco2)cc1OC (stereo not given)	none
CCn1c(SCCC(=O)O)nnc1-c1cccnc1	none
COc1cc2[nH]c3c(N4CCN(c5ccc(Cl)cc5)CC4)ncnc3c2cc1OC	IDE inh 52 | IDE cell inh cf 27 | HEK cytotox 38
CCCCN1C(=O)C2Cc3c([nH]c4ccccc34)CN2C1=S (stereo not given)	IDE inh 30.3, TPT1 inh 25.1 | TPT1 inh confirm inactive | RNase T1 counter 38.5 | IDE cell inh cf 93.8 | HEK cytotox inactive
C(=NN=Cc1c[nH]c2ccccc12)c1c[nH]c2ccccc12	none (no result: IDE cell activ, IDE inh, TPT1 inh)
COc1ccc(N=Cc2oc3ccc4ccccc4c3c2O)cc1	IDE inh 18, TPT1 inh 114 | TPT1 inh confirm 71 | RNase T1 counter 75 | IDE cell inh cf 29 | HEK cytotox inactive
CCCC[n+]1c2ccccc2cc2ccccc21	IDE inh 16 | IDE cell inh cf inactive | HEK cytotox 40
CCS(=O)(=O)C1=NN2C(=N)/C(=C\c3ccc(OC(=O)c4ccco4)c(Br)c3)C(=O)N=C2S1	none (no result: IDE cell activ, Tb MetRS inh, HNF4A DNA FP, CSN inh)
CC(=O)N1CCOc2ccc(S(=O)(=O)NC(C)c3ccccc3)cc21 (stereo not given)	none
CN1/C(=C\C=C2/SC(=S)N(CC(=O)O)C2=O)C(C)(C)c2ccccc21	IDE inh 132.6, TPT1 inh 78.6 | TPT1 inh confirm 74.5 | RNase T1 counter 78.3 | IDE cell inh cf 25.9 | HEK cytotox inactive
CC(C)(C)C1CCC2(CC1)C(C#N)=C(SCC(=O)Nc1ccccc1)NC(=O)C2C#N (stereo not given)	none
NC(=Nc1ccc(Br)cc1)c1ccccc1	none
Cc1ccc(O)c(C(=O)c2cc(C#N)c(=O)n(-c3nccs3)c2)c1	IDE inh 51, TPT1 inh 56 | TPT1 inh confirm 54 | RNase T1 counter 61 | IDE cell inh cf 65 | HEK cytotox inactive
COc1cc2nc(/C=C/c3ccc(N(C)C)cc3)sc2cc1SC	IDE inh 70, TPT1 inh 155 | TPT1 inh confirm 153 | RNase T1 counter 138 | IDE cell inh cf 51 | HEK cytotox inactive
O=C(/C=C/c1ccc(OCc2cccc(Cl)c2)cc1)N1CCOCC1	IDE inh 18 | IDE cell inh cf inactive | HEK cytotox inactive
CCCN1C(=O)/C(=C/C=C2\N(CC)c3ccccc3C2(C)C)SC1=S	IDE inh 16.1, TPT1 inh 177.8 | TPT1 inh confirm 138.4 | RNase T1 counter 125.2 | IDE cell inh cf 114.3 | HEK cytotox inactive
O=C(COC(=O)CNS(=O)(=O)c1ccc2ccccc2c1)Nc1ccccc1Sc1ccccc1	none
COc1cc(/C=C/c2nc3ccccc3c(=O)[nH]2)cc(Cl)c1O	IDE inh 26.8, HNF4A DNA FP 40.3, TPT1 inh 40.6 | TPT1 inh confirm 71.5 | RNase T1 counter 74.4 | IDE cell inh cf 99.5 | HEK cytotox inactive
COc1ccc(-c2n(Cc3ccccc3)c3ccccc3[n+]2Cc2ccccc2)cc1	none
CN(C)c1ccc(C2C=C(c3ccc(Cl)cc3OC(F)F)Nc3ncnn32)cc1 (stereo not given)	IDE inh 21.0, TPT1 inh 49.5 | TPT1 inh confirm 43.0 | RNase T1 counter 55.6 | IDE cell inh cf 28.3 | HEK cytotox 60.7
CCN(c1ccc(OC)cc1)S(=O)(=O)c1ccc2c(c1)CC(C)N2C(=O)C1CC1 (stereo not given)	none
COc1ccc(CCNC(=O)[C@H](C)N2C(=O)N3CCc4c([nH]c5ccccc45)[C@@]3(C)C2=O)cc1	none
Cc1c(CCOC(=O)CC23CC4CC(CC(C4)C2)C3)sc[n+]1CC(=O)c1ccccc1	none
c1ccc(CN2CCN(c3ncnc4c3[nH]c3ccccc34)CC2)cc1	Tb MetRS inh 6.2, IDE inh 33 | IDE cell inh cf 18 | HEK cytotox 58
Cc1cc2ccccn2c1C(=O)c1ccc([N+](=O)[O-])o1	none
Cc1cc(C)cc(C(O)c2ncc(-c3ccccc3C(F)(F)F)[nH]2)c1 (stereo not given)	none (no result: IDE cell activ, IDE inh, TPT1 inh)
O=C(NCCN1CCOCC1)/C(=C/c1ccc(Cl)cc1)NC(=O)c1ccccc1	none
C=CCN1C(=O)/C(=C/C=C2/N(CC)c3ccc(S(=O)(=O)N(C)C)cc3N2CC)SC1=S	IDE inh 22, TPT1 inh 161 | TPT1 inh confirm 144 | RNase T1 counter 138 | IDE cell inh cf 160 | HEK cytotox 39
CCOC(=O)C1=C(CSc2nc(CC)c(C)cc2C#N)OC(N)=C(C#N)C1c1ccccc1 (stereo not given)	none
CC(=O)c1ccc(C2CC(OCCF)=CC(=O)O2)cc1 (stereo not given)	none (no result: IDE cell activ, IDE inh, TPT1 inh)
CN(C)c1nc(SCC(=O)Nc2ccccc2)nc(N2CCOCC2)n1	IDE inh 20 | IDE cell inh cf inactive | HEK cytotox inactive
Cc1cccc(N2CCN(C(=O)C3CCC(CNS(=O)(=O)c4cccs4)CC3)CC2)c1C (stereo not given)	IDE inh 21 | IDE cell inh cf inactive | HEK cytotox 52
CCN1CCN(C(=O)C(N)Cc2ccccc2)CC1 (stereo not given)	none
Cn1c(N)c(-c2ccccc2)c2ccc([N+](=O)[O-])cc2c1=O	IDE inh 25.1, HNF4A DNA FP 98.8, TPT1 inh 84.2 | TPT1 inh confirm 89.0 | RNase T1 counter 91.5 | IDE cell inh cf 25.4 | HEK cytotox 26.7
CN(C)c1ccc(/C=C(/NC(=O)c2ccccc2)C(=O)NCCN2CCOCC2)cc1	IDE inh 17, TPT1 inh 49 | TPT1 inh confirm inactive | RNase T1 counter inactive | IDE cell inh cf inactive | HEK cytotox inactive
